The values below come from PubChem BioAssay.

Activity calls are given as the source filed them.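 Rule for the calls, unless noted: active = inhibition at or above 50% relative to wild type and mutant plate controls; inactive = inhibition below 50%.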

Test [1] is described as follows: inhibitors of TNFa-induced NFkB p65 translocation, primary screen, imaging, HUVEC, MLSMR starter and 10KST1 sets (AID 438;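 active = inhibition above 20% together with a positive visual image hit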;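 note: compound added about 3h40 before a 20 min TNFalpha stimulation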;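 for inhibition: signal is the nuclear over cytoplasmic p65 intensity ratio per well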). As to conditions: HUVEC TNFa-induced p65 nuclear translocation; cell count: measured here: nuclei count (cytotoxicity indicator), at 2.08 µM; inhibition: at 2 µM, stronger effect = higher value, 0% TNFa-plus-vehicle, 100% no-TNFa wells.
Test [2] in a line: endothelial E-selectin expression blockers – imaging, HUVEC, immunofluorescence, MLSMR starter and 10KST1 sets, primary screen (AID 487;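 active = visually confirmed hit in the image check and inhibition above 20%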;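 for inhibition: signal is fraction of cell area covered by stained E-selectin grains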;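 for nuclei count: 100% = median nuclei count of all wells on the same plate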). As to conditions: HUVEC TNFalpha-induced E-selectin immunofluorescence imaging, at 2 µM; inhibition: stronger effect = higher value; nuclei count: measured here: cell number, toxicity.
Test [3] is described as follows: Primary imaging screen for DUSP6 inhibitors that restore phospho-Erk in transfected HeLa cells, chemical complementation (AID 609;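 active = compounds giving at least 50% inhibition in the cell-based MKP-3 phosphatase rescue imaging test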;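 for inhibition: phospho-Erk level distribution per well compared with pooled transfected vehicle control wells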). As to conditions: HeLa MKP-3 transfected, phospho-Erk imaging KS statistic, at 10 µM, cells stimulated with TPA for 15 min.
For test [4], the target named is Dual specificity protein phosphatase 6 (Homo sapiens) (UniProt Q16828). The test is described as above. As to conditions: HeLa MKP-3 transfected, phospho-Erk imaging KS statistic; at 10 µM; stronger effect = higher value; cells stimulated with TPA for 15 min.
Test [5] concerns the target Voltage-gated potassium channel subunit beta-2 (Rattus norvegicus) (UniProt P62483). Description: inhibitors of rat Kvbeta2 reductase activity – biochemical, NADPH fluorescence, primary screen (AID 622;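 active = fluorescence slope higher than the sample average by over 3 SD, cut at about -0.22 in these data, passing the limit was not always enough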;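 note: slope of raw intensity against log time taken from 70 to 1610 s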). As to conditions: recombinant KvBeta, 4-cyanobenzaldehyde reduction, at 10 µM, stronger effect = higher value.
The target is the same in test [6]. Description: enhancers of rat Kvbeta2 NADPH turnover – biochemical, NADPH fluorescence, primary screen (AID 623;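 active = NADPH fluorescence slope more negative than the mean of all samples by about 3 SD, 99.7% confidence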;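 note: fluorescence intensity change per second fitted from 20 to 320 s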). As to conditions: Recombinant KvBeta, NADPH fluorescence decrease slope, 10 min; at 10 µM; stronger effect = lower value.
Test [7] concerns the target Muscarinic acetylcholine receptor M4 (Homo sapiens) (UniProt P08173). As to the kind of experiment: M4-linked GIRK flux change, two-sided – cell-based, HEK293 M4/GIRK, thallium flux, BTC-AM, M4 allosteric agonist project, primary screen (AID 625;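 active = fluorescence slope after compound addition differing from the mean of all tested samples at 99.7% confidence, mostly higher but some lower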;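 note: thallium influx through GIRK channels coupled to M4 in HEK293 cells with BTC-AM dye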). As to conditions: at 10 µM, actives lie on both sides. In a few lines:
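System: HEK293 cells with M4 receptor and GIRK channels | Incubation: Cells overnight at 37 °C, BTC-AM loading 1 h, reads 2 min total | Technique: Kinetic BTC-AM fluorescence sampled at 1 Hz, 10 s pre-addition baseline | Measure: Post-addition slope, 15–24 s, of baseline-normalized fluorescence | Control set: Carbachol positive, DMSO negative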

Test [8] is described as follows: inhibitors of larval lipid processing in zebrafish, primary screen, whole organism, PED6 fluorescence, gall bladder and intestine (AID 686;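 active = a full or partial loss of lipid-probe fluorescence in the fish gall bladder, intestine or both, judged by eye; inactive = no fluorescence loss, or compound toxic to the fish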;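 note: larvae 5 to 7 days old with five fish per well; signal comes from phospholipase A2 cleavage of quenched PED6 carried via bile; overnight exposure to compound and PED6 before scoring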). As to conditions: Zebrafish larvae PED6 lipid processing, fluorescence scoring; screened at 20 µM (by protocol). The method, boiled down:
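Test system – live zebrafish larvae aged 5-7 days, whole organism · Buffer or medium – E3 fish medium · Reagent – quenched phospholipase substrate PED6, 100 nM final, ingested by larvae · Doses – 20 µM single dose · Incubation – overnight compound and PED6 incubation · Technique – visual fluorescence microscopy scoring of gall bladder, gut · Read-out basis – visual per-well fluorescence inhibition score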

Test [9] in a line: loss of swimming-algae plug formation – whole organism, Chlamydomonas reinhardtii, WT vs cilia-less mutant, absorbance, 96-well, primary screen (AID 463189).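 Note: 0% = wild type cc124 cells in DMSO and 100% = ciliumless bld1 mutant cells.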 As to conditions: Chlamydomonas reinhardtii gravitaxis, OD600 absorbance, 2 days; at 10 µM; stronger effect = higher value.
[10] abbreviates: measured here: cell density z-score.
The mark [11] stands for this setting: measured here: nuclear c-Myc green intensity z-score.
Setting [12] is: measured here: nuclear pErk red intensity z-score, stronger effect = higher value.

Sequence of Dual specificity protein phosphatase 6 (Homo sapiens) (Q16828 whole entry, looked up): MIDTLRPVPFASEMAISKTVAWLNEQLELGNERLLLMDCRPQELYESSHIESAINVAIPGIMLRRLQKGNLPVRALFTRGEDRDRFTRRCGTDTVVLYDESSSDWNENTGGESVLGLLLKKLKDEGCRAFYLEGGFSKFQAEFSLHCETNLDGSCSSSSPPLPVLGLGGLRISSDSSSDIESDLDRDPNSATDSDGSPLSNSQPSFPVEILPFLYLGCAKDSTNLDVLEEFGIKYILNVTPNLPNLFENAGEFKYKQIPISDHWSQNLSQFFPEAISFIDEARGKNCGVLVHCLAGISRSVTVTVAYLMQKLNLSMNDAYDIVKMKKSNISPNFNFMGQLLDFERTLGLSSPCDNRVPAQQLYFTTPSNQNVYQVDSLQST
Sequence of Muscarinic acetylcholine receptor M4 (Homo sapiens) (P08173 whole entry, looked up): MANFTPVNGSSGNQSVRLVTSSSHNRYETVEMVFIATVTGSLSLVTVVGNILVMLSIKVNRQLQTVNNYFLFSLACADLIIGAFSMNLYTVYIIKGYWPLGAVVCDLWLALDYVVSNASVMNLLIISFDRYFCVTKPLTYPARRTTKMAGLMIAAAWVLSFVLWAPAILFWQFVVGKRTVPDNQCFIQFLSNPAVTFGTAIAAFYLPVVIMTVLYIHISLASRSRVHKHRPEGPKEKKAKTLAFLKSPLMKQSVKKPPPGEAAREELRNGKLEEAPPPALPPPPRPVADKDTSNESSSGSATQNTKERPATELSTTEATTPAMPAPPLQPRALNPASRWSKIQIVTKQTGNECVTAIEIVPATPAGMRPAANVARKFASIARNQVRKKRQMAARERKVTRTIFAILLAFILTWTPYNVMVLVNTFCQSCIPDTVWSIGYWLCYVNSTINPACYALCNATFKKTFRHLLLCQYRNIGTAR
Sequence of Voltage-gated potassium channel subunit beta-2 (Rattus norvegicus) (P62483 whole entry, looked up): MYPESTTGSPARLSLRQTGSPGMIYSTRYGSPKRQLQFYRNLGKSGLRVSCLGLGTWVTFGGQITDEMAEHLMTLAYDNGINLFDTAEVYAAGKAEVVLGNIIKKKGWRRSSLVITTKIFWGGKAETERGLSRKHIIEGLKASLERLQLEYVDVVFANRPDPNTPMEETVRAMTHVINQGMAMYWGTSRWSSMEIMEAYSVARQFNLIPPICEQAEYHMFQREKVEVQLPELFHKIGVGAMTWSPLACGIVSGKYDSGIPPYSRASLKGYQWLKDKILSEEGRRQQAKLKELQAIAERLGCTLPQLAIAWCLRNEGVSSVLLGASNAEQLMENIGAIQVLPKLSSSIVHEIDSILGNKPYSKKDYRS

Turning to `Cc1nc(=O)c(-c2ccccc2)c(C)n1-c1ccc(S(N)(=O)=O)cc1`, the cell count in test [1] stood at 568. The inhibition (commonly the drop in the measured response relative to a control, in per cent) in [1] is -4.9% (inactive); in [2], -74.8% (inactive); in test [4] it was 7.93% (inactive); in [9], -8.67% (inactive). In test [2], this compound had a nuclei count of 154%. Also, the results for the z-score in test [3] (setting [10]), in test [3] (setting [11]) and in test [3] (setting [12]) were 0.3, 0.245 and 1.29, respectively. For the same compound, the figures for the fluorescence slope in [5] and in [7] were -0.406 (inactive) and 0.00537 (inactive), respectively. For the same compound, the NADPH fluorescence slope in test [6] is -4.5e-05 (inactive). Besides, the compound was called inactive in [8].

Regarding `C=CCN=C(NC#N)SCCc1ccccc1`, the cell count in [1] came out at 587. For the same compound, the inhibition in test [1] is -16.1% (inactive); in test [2], 49.5% (inactive); in test [4], -5.62% (inactive); in test [9], -0.302% (inactive). Also, in test [2], the nuclei count stood at 161%. Besides, the z-score in test [3] (setting [10]) is -0.943; in test [3] (setting [11]) it was 1.91; in [3] (setting [12]), -0.167. Also, the fluorescence slope was -0.498 (inactive) in test [5] and 0.00676 (inactive) in [7]. Also, the NADPH fluorescence slope in test [6] is -6.6e-05 (inactive). Further, the outcome in test [8] was inactive.

Turning to `CCN(CC)CCN1C(=O)C(=O)/C(=C(/O)c2c(C)[nH]c(C(=O)OC)c2C)C1c1ccccc1` (stereo unspecified), in [1], the cell count amounted to 727. For the same compound, the inhibition in test [1] is -3.9% (inactive); in [2], -88% (inactive); in test [4], -11.9% (inactive); in test [9] it was 13.3% (inactive). In test [2], this compound yielded a nuclei count of 165%. The z-score stood at 0.278 in [3] (setting [10]), 0.96 in test [3] (setting [11]) and 0.24 in [3] (setting [12]). Also, the values for the fluorescence slope in test [5] and in test [7] were -0.485 (inactive) and 0.0049 (inactive), respectively. The NADPH fluorescence slope in test [6] is -4.8e-05 (inactive). For the same compound, the outcome in [8] was inactive.

As to `COc1ccc(CN(C#N)c2nc(SC)nc(N(C)C)n2)cc1`, in [1], the cell count turned out to be 720. Moreover, the inhibition is -0.6% (inactive) in test [1], -41.4% (inactive) in [2], -3.95% (inactive) in test [4] and -6.51% (inactive) in [9]. Besides, the nuclei count in test [2] came to 137%. In addition, the z-score in test [3] (setting [10]) was found to be 0.386; in test [3] (setting [11]) it was 1.03; in test [3] (setting [12]) it was 0.357. Also, the fluorescence slope was -0.451 (inactive) in test [5] and 0.00509 (inactive) in [7]. Moreover, in test [6], the NADPH fluorescence slope is -4.7e-05 (inactive). For the same compound, the outcome in [8] was inactive.

For `CCCC(=O)Nc1nn(CCC)c2nc3ccccc3cc12`, in test [1], the cell count amounted to 632. Moreover, the inhibition is -8.1% (inactive) in [1], 7.7% (inactive) in test [2], 2.71% (inactive) in [4] and 6.78% (inactive) in test [9]. In test [2], this compound had a nuclei count of 142%. Besides, the values for the z-score in test [3] (setting [10]), in test [3] (setting [11]) and in test [3] (setting [12]) were -0.342, -1.58 and 0.919, respectively. Besides, the fluorescence slope in test [5] was -0.481 (inactive); in test [7] it was 0.00673 (inactive). Moreover, the NADPH fluorescence slope in test [6] was -6.7e-05 (inactive). Also, the compound was called inactive in test [8].

Turning to `CC(C)COc1ccc(C(=O)OCCN2CCOCC2)c(O)c1`, the cell count in test [1] is 551. The inhibition in test [1] is -4.8% (inactive); in test [2], 5.6% (inactive); in [4], 19.8% (inactive); in test [9], 20.9% (inactive). For the same compound, the nuclei count in [2] turned out to be 138%. Also, the z-score in [3] (setting [10]) was 0.333; in [3] (setting [11]), -1.8; in test [3] (setting [12]), 0.367. Besides, the fluorescence slope is -0.366 (inactive) in test [5] and 0.00568 (inactive) in [7]. Further, the NADPH fluorescence slope in [6] was -3.7e-07 (inactive). Further, the call in test [8] was inactive.

Consider `O=C(CN1C(=O)c2ccccc2S1(=O)=O)NCCSCc1ccco1`, for which the cell count in [1] is 373. Besides, the inhibition in [1] was -5.5% (inactive); in test [2], -25.2% (inactive); in test [4], 20.2% (inactive); in test [9], -7.41% (inactive). This compound also gave a nuclei count in test [2] of 142%. In addition, the z-score in test [3] (setting [10]) was 0.363; in [3] (setting [11]) it was 0.199; in test [3] (setting [12]), 0.301. Further, the figures for the fluorescence slope in [5] and in test [7] were -0.457 (inactive) and 0.00395 (inactive), respectively. In test [6], the NADPH fluorescence slope was -0.000137 (inactive). In addition, in test [8], the result was inactive.
